# Compound activity (PubChem BioAssay)
# In the library only some 4.2% were active in any assay of this set; here they are far more common.
# CHO parental Ca – counter-screen: ATP calcium response change in parental CHO cells; parental CHO-K1, ATP-induced calcium, Fluo-8 fluorescence; inhibition, % at 5.6 µM; 0.63% of 330,000 active; AID 463079;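 active = inhibition above that plate's mean sample inhibition plus 3 SD, cut at about 26% in these data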;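 also: 0% = ATP-challenged DMSO wells and 100% = DMSO wells without ATP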
#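 Assay system – parental CHO cells · Reagent – ATP stimulus · Detection – intracellular calcium via Fluo-8 no-wash fluorescent dye · Evaluation – percent inhibition of ATP-evoked calcium rise, normalized to controls · Controls – ATP wells versus no-ATP DMSO wells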
# GalR3 antagonist – blocks the human galanin receptor 3. AID 651719. O60755. inhibition, % at 3 µM. HEK293 GalR3-CNG cAMP membrane potential fluorescence; galR3 body fused to GalR1 C-terminus. 0.44% of 360,000 active;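 active = inhibition above the screen-wide average plus 3 SD, cut at about 13% in these data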;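 also: forskolin and galanin both at EC90 stimulate the cells; cAMP rise reported by CNG channel membrane potential dye signal; 0% = forskolin plus galanin with DMSO and 100% = forskolin alone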
# Target sequence (O60755 1-299 limits assumed): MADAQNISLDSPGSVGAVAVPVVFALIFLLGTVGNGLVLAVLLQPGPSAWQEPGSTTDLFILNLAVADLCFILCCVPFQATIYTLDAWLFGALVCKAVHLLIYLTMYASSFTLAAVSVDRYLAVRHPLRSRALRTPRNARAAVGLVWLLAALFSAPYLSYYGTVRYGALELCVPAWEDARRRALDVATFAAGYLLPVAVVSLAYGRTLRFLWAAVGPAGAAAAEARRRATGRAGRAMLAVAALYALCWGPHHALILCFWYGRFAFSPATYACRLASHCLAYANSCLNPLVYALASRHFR
# TAAR1 ag – human TAAR1 agonism; Q96RJ0; activation, % at 3 µM; 0.99% of 360,000 active; CHO RD-HGA16 TAAR1, Fluo-8 calcium fluorescence; vehicle wells 0%, saturating PEA agonist 100%; AID 624467;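 active = activation above the mean activation of all test compounds in the run plus 3 SD, cut at about 38% in these data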
#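 System: CHO RD-HGA16 cells carrying human TAAR1 plus Gα16; Incubation: 17-24 h seeding, 75 min 37 °C dye, 30 min RT; Measured by: Fluo-8 fluorescence, 5 s baseline then 140 s kinetic read; Control set: DMSO and PEA EC100; Replication: single well for each compound.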
# OX1R antag-1 – OX1R (human) antagonism | OX1R-expressing cells, FRET antagonist read-out | inhibition, % at 6.6 µM | AID 485270 | 1.8% of 330,000 active | O43613; in the data active = inhibition mostly above about 38%, no sharp cut-off; inactive = mostly below about 40%;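 also: 0% = agonist challenge alone and 100% = reference antagonist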
# Target sequence (O43613 whole entry, looked up): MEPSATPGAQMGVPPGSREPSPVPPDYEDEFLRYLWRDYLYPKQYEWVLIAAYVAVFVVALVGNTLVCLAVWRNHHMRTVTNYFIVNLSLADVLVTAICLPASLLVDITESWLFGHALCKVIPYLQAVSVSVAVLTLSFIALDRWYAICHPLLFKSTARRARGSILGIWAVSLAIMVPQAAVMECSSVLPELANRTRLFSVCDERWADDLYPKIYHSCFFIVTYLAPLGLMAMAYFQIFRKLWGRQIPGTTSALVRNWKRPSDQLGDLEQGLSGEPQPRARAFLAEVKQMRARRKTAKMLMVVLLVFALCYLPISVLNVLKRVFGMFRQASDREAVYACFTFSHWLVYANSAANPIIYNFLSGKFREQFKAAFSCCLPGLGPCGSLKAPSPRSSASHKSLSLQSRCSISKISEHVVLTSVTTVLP
# TAAR1 antagonist – human TAAR1 antagonism | 1.5% of 360,000 active | CHO RD-HGA16 TAAR1, Fluo-8 calcium fluorescence, antagonist | Q96RJ0 | inhibition, % at 3 µM | AID 624466;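 active = inhibition above a per-plate cutoff, the mean inhibition of test compounds on that plate plus 3 SD, cut at about 49% in these data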;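 also: 0% = DMSO plus EC80 beta-PEA response and 100% = DMSO alone without agonist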
#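 Material: RD-HGA16 CHO cells with stable hTAAR1 and Gα16; Dosing: single nominal final test compound concentration of 3 µM; Schedule: seeding 17-24 h prior, 75-min 37 °C, 30-min RT dye loading; Detection: kinetic Fluo-8 calcium fluorescence measurement; Measure: % inhibition from peak post-agonist over basal fluorescence ratio; Benchmarks: vehicle and agonist controls.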
# OX1R antag-2 – human HCRTR1 antagonism; O43613; CHO/OX1R cells, Fluo-8 calcium fluorescence, orexin A; inhibition, % at 5 µM; 0.43% of 330,000 active; AID 434989;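 active = inhibition above its plate's threshold, mean inhibition of all tested compounds on the plate plus 3 SD, cut at about 37% in these data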;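 also: 0% = orexin A challenge wells and 100% = SB-334867-A antagonist wells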
# TAAR1 ag confirm – confirmation of human TAAR1 agonists; AID 651783; 82% of 2,400 active; shares compounds with TAAR1 ag; activation, % at 3 µM; CHO RD-HGA16 TAAR1, Fluo-8 calcium fluorescence; scaled: DMSO 0%, maximal phenethylamine 100%;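 active = activation above a cutoff set at the run's mean compound activation plus 3 SD, cut at about 39% in these data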
# Ga16 nonsel ag – counter-screen for TAAR1 agonists: nonselective agonists in parental cells. shares compounds with TAAR1 ag. CHO-Ga16 parental, Fluo-8 calcium fluorescence; normalized to maximal ATP response, DMSO zero. activation, % at 3 µM. 50% of 2,400 active. AID 651787;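 active = activation above the run cutoff, the mean activation over all tested wells plus 3 SD, cut at about 12% in these data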;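 also: 0% = DMSO wells and 100% = maximal ATP response on the peak over basal ratio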
# TAAR1 desensitize – counter-screen for human TAAR1 agonists: agonists that desensitize TAAR1; shares compounds with TAAR1 ag; CHO RD-HGA16 hTAAR1, Fluo-8 calcium, beta-PEA response inhibition; inhibition, % at 3 µM; 46% of 2,400 active;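 active = inhibition above the run cutoff, the mean inhibition of all test compounds plus 3 SD, cut at about 49% in these data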;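 also: beta-PEA stimulus applied at its EC80; loss of beta-PEA calcium signal after compound pretreatment read as receptor desensitization; 0% = DMSO with beta-PEA at EC80 and 100% = DMSO alone without agonist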
# Ga16 antag count – nonselective Ga16 antagonism, counter-screen | inhibition, % at 3 µM | 39% of 2,400 active | AID 651952 | shares compounds with TAAR1 ag | CHO-Ga16 ATP-induced calcium, Fluo-8 fluorescence;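 active = inhibition above the plate's mean compound inhibition plus 3 SD, computed per plate, cut at about 22% in these data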;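 also: 0% = EC80 ATP with DMSO and 100% = DMSO wells without ATP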
# * = called active by the depositor; x = not tested or not shown; ! = repeats disagree.
SMILES,CHO parental Ca,GalR3 antagonist,TAAR1 ag,OX1R antag-1,TAAR1 antagonist,OX1R antag-2,TAAR1 ag confirm,Ga16 nonsel ag,TAAR1 desensitize,Ga16 antag count
Cc1cc(C)n2nc(SCC(=O)NC3(C#N)CCCCC3)nc2n1,x,-7,1,x,2,x,x,x,x,x
CCOC(=O)c1sc2nc(C)nc(NCc3ccccc3)c2c1C,-12,-12,4,-1,-8,-30,x,x,x,x
Cc1ccc(NC(=O)c2nc[nH]c2C(=O)N2CCN(C(=O)OC(C)(C)C)CC2)cc1,-19,-7,9,0,11,-34,x,x,x,x
COC(=O)c1cc(NC(=O)CN2C(=O)CSC2=O)ccc1Cl,-8,-3,70*,11,6,-1,5,1,-7,2
CCC1(c2ccc(F)cc2)NC(=O)N(CC(=O)c2cc(C)n(C3CC3)c2C)C1=O (stereo not drawn),-2,0,103*,-2,58*,7,98*,51*,52*,32*
O=c1cnnc(Nc2ccc(F)cc2)[nH]1,18,1,46*,17,25,-13,57*,2,3,4
CCOC(=O)c1cc2c(C)n(-c3ccc(OCC)cc3)c(C)c2ccc1=O,-13,-3,1,26,-5,-32,x,x,x,x
Cc1sc(NC(=O)CSc2nnc(COc3ccccc3)n2C)c(C#N)c1C,28,-7,53*,7,47,1,11,4,19,8
C(=N\Nc1nc(Nc2ccccc2)nc(Nc2ccccc2)n1)/c1ccncc1,-35,-5,2,38,-1,-35,x,x,x,x
COC(=O)[C@]12CCCCC=C1N(Cc1cccc3ccccc13)C(=O)[C@H](CC(=O)NCCc1ccccc1OC)C2,x,4,45*,x,-6,x,44*,-1,15,20
O=C(Nc1ccccc1C(=O)NCCc1ccccc1)c1ccco1,-3,-1,60*,33,43,-14,69*,5,60*,24*
O=[N+]([O-])c1ccccc1/C=N/n1c(C(F)(F)F)n[nH]c1=S,2,-3,3,58,-10,-12,x,x,x,x
CN1CCN(c2nc3cc(C(F)(F)F)ccc3n3cccc23)CC1,-20,-4,62*,14,-6,-19,83*,20*,30,3
O=C(Nc1cccn(Cc2ccccc2)c1=O)NC1CCCCC1,-20,-5,43*,13,5,-14,77*,40*,3,2
O=C(N[C@H](C(=O)N1CCC[C@H]1C(=O)NCCc1ccccc1Cl)c1ccccc1)c1ccco1,x,-6,41*,x,-13,x,57*,1,60*,12
NNc1nc(Nc2ccccc2)nc(N2CCCCC2)n1,-40,-1,45*,8,16,-33,66*,2,41,5
COc1ccc(CC(=O)NC(=S)Nc2cccc(CO)c2)cc1,-4,-3,79*,2,0,-13,83*,55*,29,16
CCOc1ccc(S(=O)(=O)Nc2ccc(C(=O)N3CCCC3)cc2)cc1,-10,0,9,12,-20,-21,x,x,x,x
N#C/C(=C\c1ccc(N2CCCCC2)o1)C(=O)Nc1cccc(Br)c1,83*,-5,189*,31,101*,92*,93*,143*,87*,90*
O=C(NCc1ccccc1)c1ccc(S(=O)(=O)N2CCCc3ccccc32)cc1,5,-5,6,14,23,-13,x,x,x,x
Cc1ccccc1CS(=O)(=O)Cc1ccc(C(=O)NCCc2ccccc2)o1,-17,0,72*,2,41,-15,48*,8,34,22*
COC(=O)C1=C(C)N(Cc2cccc(C(F)(F)F)c2)C(=NCC2CC2)NC1c1cccc(Cl)c1 (stereo not drawn),x,-4,72*,x,77*,x,61*,35*,66*,55*
O=C(Nc1ccncc1)Nc1cccc(C(F)(F)F)c1,12,-1,15,5,-1,4,x,x,x,x
Cc1ccc(-n2nc3cc(C)c(NC(=S)NC(=O)/C=C/c4ccco4)cc3n2)cc1,-10,0,0,-3,-13,5,x,x,x,x
NNCCc1ccccc1,-21,x,75*,16,30,-13,94*,2,76*,5
SMILES,CHO parental Ca,GalR3 antagonist,TAAR1 ag,OX1R antag-1,TAAR1 antagonist,OX1R antag-2,TAAR1 ag confirm,Ga16 nonsel ag,TAAR1 desensitize,Ga16 antag count
COc1cccc(C(=O)Nc2ncc3c(n2)CC(c2ccc(OC)cc2OC)CC3=O)c1 (stereo not drawn),-19,-11,1,20,15,-17,x,x,x,x
COc1ccc(OCC(=O)Nc2cc(OC)ccc2N2CCCCC2)cc1,-31,-7,-1,7,5,-36,x,x,x,x
O=C(COc1ccc(Cl)cc1Cl)Nc1ccc(CN2CCCCC2)cc1,-18,-12,51*,10,7,-11,84*,40*,41,27*
O=C(N[C@@H](Cc1cccnc1)C(=O)N1CCC[C@H]1C(=O)NCCc1ccccc1Cl)c1ccccc1,x,-4,55*,x,77*,x,92*,7,90*,2
CC1(C)Oc2cc3oc(-c4cc(O)cc(O)c4)cc3cc2CC1O (stereo not drawn),4,1,2,29,34,-8,x,x,x,x
Cc1ccc(-c2nc(CS(=O)(=O)CC(=O)N3CCc4ccccc4C3)c(C)o2)cc1,-29,-1,66*,6,30,-19,82*,2,64*,15
O=S(=O)(NC1CCCCCCC1)c1ccc(F)cc1,-10,0,11,22,-19,-36,x,x,x,x
CN(Cc1ccccc1)CC(O)COc1ccc(CNCCc2cccnc2)cc1 (stereo not drawn),-8,6,2,16,0,-32,x,x,x,x
O=C(COC(=O)c1ccc(O)cc1O)NC(=O)Cc1ccccc1,x,4,143*,x,61*,x,134*,71*,88*,42*
CC1(C)CC(=O)c2cnc(NC(=O)Cc3ccc(Cl)cc3)nc2C1,3,4,6,16,-9,-16,x,x,x,x
